Measured values from BindingDB's records for doi:10.1021/jm050851n (University of Arizona, 2006).

Biological target: Mu-type opioid receptor (Rattus norvegicus, UniProt P33535)
Assay: Displacement of [3H]DAMGO from rat mu opioid receptor expressed in HN9.10 cells
Method in brief: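 Membranes from stably transfected HN9.10 neuroblastoma cells in 50 mM Tris pH 7.4 with bacitracin, bestatin, captopril, PMSF and 1 mg/mL BSA. 50 µg membrane, 10 test concentrations, 1.0 nM [3H]DAMGO (Kd level). Nonspecific binding defined with 10 µM naloxone. Duplicates, 3 h at 25 °C, filtration, scintillation counting. Ki from IC50 by Cheng–Prusoff; at least two independent experiments.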

Mu-type opioid receptor, sequence (P33535 whole entry): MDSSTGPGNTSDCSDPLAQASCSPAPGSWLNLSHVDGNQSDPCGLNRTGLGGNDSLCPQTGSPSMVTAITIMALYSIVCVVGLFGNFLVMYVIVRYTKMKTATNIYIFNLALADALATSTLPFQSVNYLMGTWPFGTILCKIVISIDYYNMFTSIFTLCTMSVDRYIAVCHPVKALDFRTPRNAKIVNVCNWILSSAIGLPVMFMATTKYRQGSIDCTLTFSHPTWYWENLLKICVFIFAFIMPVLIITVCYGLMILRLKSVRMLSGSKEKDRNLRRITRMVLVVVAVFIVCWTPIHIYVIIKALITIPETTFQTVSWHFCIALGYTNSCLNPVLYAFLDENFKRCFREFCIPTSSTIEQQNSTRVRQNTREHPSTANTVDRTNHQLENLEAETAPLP

Compound `CC(=O)N[C@@H](Cc1c[nH]c2ccccc12)C(=O)N[C@@H](CCCCNC(=O)Nc1ccccc1Cl)C(=O)N[C@@H](CC(=O)O)C(=O)N(C)[C@@H](Cc1ccccc1)C(=O)NNC(=O)[C@H](Cc1ccccc1)NC(=O)CNC(=O)[C@@H](C)NC(=O)[C@@H](N)Cc1ccc(O)cc1` [H-Tyr-D-Ala-Gly-Phe-NH-NH-(NMe)Phe-Asp-Lys(Cpac)-Trp-Ac] has an EC50 of 14 nM.
